What is called apparent Kd is the concentration giving half-maximal binding under the conditions of the assay.

This data set relates to MS2 coat protein. Briefly: apparent Kd, MS2 coat protein; higher = weaker binding; RNA-MaP array; FMN 200 µM where present. The essentials: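 The apparent Kd is reported as the median of filtered per-cluster binding-curve fits. To get these curves, designs transcribed by stalled E. coli RNA polymerase on Illumina sequencing-chip clusters were titrated with SNAP-549-labelled MS2 coat protein from 0.7 or 1.5 nM, doubling to 3 µM. Titrations were run without and then with constant ligand in 100 mM Tris-HCl pH 7.5, 80 mM KCl, 4 mM MgCl2, BSA, DTT, yeast tRNA and Tween-20, and green signal was normalised to red-channel RNA signal and control-cluster median Fmax.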

Setting [1] is: designed as: ON switch for flavin mononucleotide, no ligand.
Setting [2] is: ligand present: flavin mononucleotide, designed as: ON switch for flavin mononucleotide.
[3] abbreviates: ligand present: flavin mononucleotide, designed as: OFF switch for flavin mononucleotide.
Setting [4] is: designed as: OFF switch for flavin mononucleotide, no ligand.

For “GUACAUGAGCAGAAGGGCAUUUAAUUAGAUUUUUAUGUUGAUCAGAAAUGCAGGAUAUGUUAAACAUGAGGAUCACCCAUGUAC”, the “apparent Kd” value under setting [1] came to 218 nM and the “apparent Kd” value under setting [2] amounted to 24.1 nM.
In the case of “GUGGUCAGACAUGAGGAUCACCCAUGUGGAAUAAAUAAGGAGAAGGAUAUGCAAUAUAGGAUAUAGCAGAAGGUUUGGUUGGUG”, the “apparent Kd” value reads like this: under setting [1], 95.8 nM; under setting [2], 111 nM.
Take “GUGCCUUGGGAGAAGGCAGUAUGCAAAGCAUUCUGAGGAUAUCCAUACCGGAAACGGACAUGAGGAUCACCCAUGUGGCACAAA”: the “apparent Kd” value stood at 18.5 nM under setting [1] and 7.52 nM under setting [2].
As for “CCAAGUUCGUAGGAUAUAGAUGCCUUAGGGCAAUUAGAAGGAUGGACAUGAGGAUCACCCAUGUCGGAUUCUGU”, the “apparent Kd” value under setting [3] stood at 18 nM.
For “AAUGUGUCAGGAUAUUGUUAGUUUAGUUGUUUGUAUUAGUUCGAGAAGGGACAUGAGGAUCACCCAUGUUGUUU”, the “apparent Kd” value by setting is: under setting [4], 30.2 nM; under setting [3], 30.6 nM.
Turning to “UGUCCAUAGCAGAAGGACAUGAAUAAUCAUGAAAACAUGAGGAUCACCCAUGUAGGAUAUGCUAUGGACUAAGAGCGAAAGCUC”, the “apparent Kd” value is, setting by setting: under setting [4], 28.6 nM; under setting [3], 430 nM.
“GAGGCACAUGAGGAUCACCCAUGUGGGUAGAACAUAGGAUAUCACCAACAAAUUACCCGGUGAGAAGGAUGAUGCC”: the “apparent Kd” value is, setting by setting: under setting [1], 234 nM; under setting [2], 57.4 nM.
For “UGUCGGAGCAGAGGAUAUCACAUGAGGAUCACCCAUGUAUGAACCAAUAGCUGGAAACAGCAAUGUAAGAAGGCUGCUCCGACA”, the “apparent Kd” value came to 5.64 nM under setting [4] and 9.62 nM under setting [3].
As to “GUAGCAUACUGAGGAUAUUCAUACCGGAAACGGACAUGAGGAUCACCCAUGUGGCGAAAGCCUUUGGAGAAGGCAGAAUGCUAC”, the “apparent Kd” value by setting is: under setting [1], 13.7 nM; under setting [2], 13.7 nM.
On to “GGUCGUCACAUUAACAUGAGGAUCACCCAUGUCUCUAGACAUGAGGAUAUGGAUCCUAAUUGGAUCCAGAAGGCAUGGACGACC”, for which the “apparent Kd” value reads like this: under setting [1], 1490 nM; under setting [2], 142 nM.
Take “AUAUAUAUUAGAGGAUAUGUGUUCAUGUUACAUGAGGAUCACCCAUGUUUAGGUUGAUUUAUCUUACAGAAGGCUAUACAAUCA”: the “apparent Kd” value turned out to be 71.5 nM under setting [4] and 76 nM under setting [3].
As for “GCCAGAGGAGGAUAUCUAAUAUAUCACAUGAGGAUCACCCAUGUCCAGCGAAAGCUGGAGGGAGAAGGCCUCUGGC”, the “apparent Kd” value by setting is: under setting [4], 149 nM; under setting [3], 29.8 nM.
For the sequence “GCUAUCAAUGUCAGGAUAUUUAUUUGGGCUUAAUUGAAGAAGGGACAUGAGGAUCACCCAUGUGGCGCAGAGUU”, the “apparent Kd” value reads like this: under setting [4], 36.9 nM; under setting [3], 202 nM.
For “UUGUUCUGAGGAUAUACAUGAGGAUCACCCAUGUGUUUCAGCUAGGAGACUAGCGAAUGUAGAAGGCUGUUCUC” the same measures were 15.4 nM and 15.8 nM.
For “CUUUUGUGAGGAUAUCAGUAUUAAAUAAAUAAAAUUACUACUGAGAAGGCACAUGAGGAUCACCCAUGUUCCUC”, in that order: 33.4 nM and 201 nM.
Consider “ACCAUUUACUAAUUUUCUAUACAUGAGGAUCACCCAUGUUUUGAGGAUAUCAGCGUGAAACACGCUGAGAAGGCAAAACAUUCG”, for which the “apparent Kd” value under setting [4] worked out at 142 nM and the “apparent Kd” value under setting [3] was determined as 387 nM.
Consider “CCUCAACAGUAGGAUAUCAUAUAACUAUUGUGAUGAGAAGGACUGACAUGAGGAUCACCCAUGUUAACGUGAUA”, for which the “apparent Kd” value is 18 nM under setting [4] and 24.9 nM under setting [3].
In the case of “GCCAUCGCGUGAGGAUAUGGCACCGUUUCGGUGCCAGAAGGCAUGUCAAAUGACAUGAGGAUCACCCAUGUAGUUAAGAUGGCA”, the “apparent Kd” value runs as follows: under setting [1], 180 nM; under setting [2], 13.2 nM.
Regarding “GAAAUAAUGUAAGGAUAUACAUGAGGAUUUCUCGUAGAAGGUACAAGACAUGAGGAUCACCCAUGUGUCGCUCCGUAGAGCGUA”, the “apparent Kd” value is, setting by setting: under setting [1], 308 nM; under setting [2], 299 nM.
With “UCAUUAUAAAUCCAUCAUAACUACAUGAGGAUCACCCAUGUGCAGGAUAUCGAUUUUUUAACUUUCGAGAAGGGCAAUUACAGA”, the “apparent Kd” value runs as follows: under setting [4], 37.6 nM; under setting [3], 96.1 nM.
As for “CGCACUAUACAUGAGGAUCACCCAUGUUAACUUUAGCUAUUCAGAAGGCAUAAAUAGAGAUUAAAUGAGGAUAUGAUUAGUGCG”, the “apparent Kd” value runs as follows: under setting [1], 88.6 nM; under setting [2], 28.3 nM.
With “CUUGUUUAAGUGAGGAUAUACUGUUAGUAAUGAUUGUAGAAGGUACAUGAGGAUCACCCAUGUUUAUUUAUAUU”, the “apparent Kd” value by setting is: under setting [4], 17.8 nM; under setting [3], 16.7 nM.
On to “AAGCGAGGGACAGGAUAUGCGGCGAAACUCGCCGCAGAAGGGUCGACAUGAGGAUCACCCAUGUCCUUACGCUCCAAGUAAAGG”, for which the “apparent Kd” value turned out to be 216 nM under setting [1] and 436 nM under setting [2].
As to “GGUUGUCAUCGUCAUCCUUUCGGUACAUGAGGAUCACCCAUGUAGGAUAUGCUGCAUUCGAUGUGGCAGAAGGGCGUGUGUGUU”, the “apparent Kd” value runs as follows: under setting [4], 23.5 nM; under setting [3], 41 nM.
For “GCGUUGAACGAGAAGGCCAAUACAUGAGGAUCACCCAUGUAGUGAAGUAUUGGAGGAUAUCGAUCGUCGUCUCAUGAGCAACGC” the same measures were 8.88 nM and 25.3 nM.
Take “GGUAGAGAGCAGGAUAUCUUGGGUAAGUAUUGUAGAGAAGGGCUCACAUGAGGAUCACCCAUGUGGUCCAAGAU”: the “apparent Kd” value under setting [4] came out at 13.9 nM and the “apparent Kd” value under setting [3] came out at 29.8 nM.
For “UGGUACAUGGGAGGAUAUGGGUUGAUAACAUGAGGAUCACCCAUGUUAAAUAAGCCGAGAGGCUACCAGAAGGCCCAUGUACCU”, the “apparent Kd” value is 7.29 nM under setting [1] and 4.99 nM under setting [2].
On to “GAAGCACACAUUAACAUGAGGAUCACCCAUGUCAAAAGACAUGAGGAUAUGGAUCUGAAGAAGAUCCAGAAGGCAUUGUGCUAA”, for which the “apparent Kd” value under setting [1] was found to be 388 nM and the “apparent Kd” value under setting [2] was determined as 25.6 nM.
For “CAUAUAGUUUGAGGAUAUUCAUGCACUGUAUACGGAGAAGGCAAACUAUCAUGUGGACAUGAGGAUCACCCAUGUAGUGACCAG”, the “apparent Kd” value reads like this: under setting [1], 54.2 nM; under setting [2], 41 nM.
As to “ACAUAAAUUCGAGGAUAUCGGUGAUAUAAUUUACGAGAAGGCGAUAAAUGUUAUAAACUUAUAGACAUGAGGAUCACCCAUGUA”, the “apparent Kd” value came to 35.1 nM under setting [1] and 32.5 nM under setting [2].
Regarding “GGAAGACAAAGUCUUCCAUUACGAACAUGAGGAUCACCCAUGUAGGAUAUGCUACUCAAAGAGUAGCAGAAGGACAUGUGUCUU”, the “apparent Kd” value was determined as 27.4 nM under setting [4] and 120 nM under setting [3].
For “CUGUCGAUAUCAGGAUAUCGAUUAAUUACAUGAGGAUCACCCAUGUUGACAUGGAAUAUAACUUGCGAGAAGGGAUUACGAUAG”, the “apparent Kd” value runs as follows: under setting [1], 28.3 nM; under setting [2], 22.3 nM.
“CGAUAUAUGAAGGGCGAACGCGCACAUGAGGAUCACCCAUGUAGAAGGCGAUCCGCAACGCGGAUCGAGGAUAUAUAGUAUACG”: the “apparent Kd” value was 32.7 nM under setting [4] and 34 nM under setting [3].
For “GUUCUUCCUGUAAGGAUAUCCAUGUAUCAAAGUAUGGAGAAGGUACAUGAGGAUCACCCAUGUCACCCGCGUUA” the same measures were 22.8 nM and 49.6 nM.
“AAUAAACUCACAGGAUAUAGCAGAGGUCGCGUGAACUUACAGGCGACGAGGCUAGAAGGGUGACCACAUGAGGAUCACCCAUGU”: the “apparent Kd” value was determined as 858 nM under setting [1] and 95.8 nM under setting [2].
In the case of “UCGGCGCGAGGAUAUACGUUUGCUUUUUUUUGUCGUUGCGUACAUGAGGAUCACCCAUGUAGAAGGCGCGCCGC”, the “apparent Kd” value reads like this: under setting [4], 16.7 nM; under setting [3], 31 nM.
Take “AGUCGGCGAGGAUAUACAUGAGGAUCACCCAUGUGAUAGAGUGCACGCGUACGUGUAUGUAGAAGGCGCUGACA”: the “apparent Kd” value by setting is: under setting [4], 82 nM; under setting [3], 748 nM.
Regarding “UUCAAAUCGUAGAAGGGUGACAUGAGGAUCACCCAUGUGCAGCAGCCGUGAACGGCCAUGCUGCCACAGGAUAUACGAUGGAGU”, the “apparent Kd” value amounted to 93.2 nM under setting [1] and 96.5 nM under setting [2].
Turning to “UAUAUUUAUGUAGGAUAUGGUAUAUAAAAUAUACCAGAAGGACAUGAGGAUCACCCAUGUAUGAAAUUCCAUAAUUACCGUGUA”, the “apparent Kd” value is, setting by setting: under setting [4], 9.98 nM; under setting [3], 11.3 nM.
On to “GUAGCAUUGAGAGGAUAUCCAUAUCCGAAAGGGACAUGAGGAUCACCCAUGUCGCGAAAGCGGUGGGAGAAGGCUCUAUGCUAC”, for which the “apparent Kd” value is 4.92 nM under setting [1] and 5.01 nM under setting [2].
For “CAGCUGAAAGUCAGGAUAUCUAGAGCUGCGGCUCUAGAGAAGGGACAUGAGGAUCACCCAUGUCACUCCAGCUG”, the “apparent Kd” value reads like this: under setting [4], 16.4 nM; under setting [3], 18.3 nM.
For “GUAUGGAGGGAGAAGGGCUAGGAGGUCCAGCUUAUGUGUGUUGCAACAUGAGGAUCACCCAUGUAGCAGGAUAUCCCUUGUACA”, in that order: 44.4 nM and 242 nM.
As to “CUAUUUUGUGCCUCAUUUACAUGAGGAUCACCCAUGUUAACUUAGGAUAUAUUUAUAUUGUUAGAGUAGAAGGAAGUACAUUUU”, the “apparent Kd” value turned out to be 162 nM under setting [4] and 133 nM under setting [3].
On to “UCGCCAGGUACAGGAUAUGUGGAUCAGUCAAGUAACUUGCUGAACAUGAGGAUCACCCAUGUAUCACAGAAGGGUGCCUCAAAA”, for which the “apparent Kd” value is, setting by setting: under setting [1], 199 nM; under setting [2], 10.8 nM.
With “AAUGUCAGAAAGGAUAUGUAACUUGUAACUGUGACAGAAGGUUCGACAUGAGGAUCACCCAUGUUGAUCCAGGU”, the “apparent Kd” value reads like this: under setting [4], 14.1 nM; under setting [3], 26.4 nM.
For the sequence “GCAUUGAUAACAGGAUAUAUGAAUCCUACAUGAGGAUCACCCAUGUAGGUGAUCAGCCGUGAUUAGUAGAAGGGUUAUCAAUGC”, the “apparent Kd” value reads like this: under setting [1], 13 nM; under setting [2], 6.49 nM.
For “CAUUUACAUGAGGAUCACCCAUGUUCUGGCGGGUCAGGAUAUAGAUCGGAUGCGUUCUGUCUAGAAGGGACAUGUU”, in that order: 72 nM and 35.6 nM.
Regarding “AGACAGUGAGGAUAUGCAGUCGGUGUCACCUGAUGAGAAGAACAUGAGGAUCACCCAUGUAGAAGGCACAGGAA”, the “apparent Kd” value runs as follows: under setting [4], 39 nM; under setting [3], 229 nM.

The values are drawn from the EternaBench riboswitch data.
